Test results published in ChEMBL document CHEMBL1667754, “Synthesis and biological activity of pyrazolothienotetrahydroisoquinoline and [1,2,4]triazolo[3,4-a]thienotetrahydroisoquinoline derivatives” (2011).

Legend:
Serratia marcescens = assay: Antibacterial activity against Serratia marcescens at 200 ug/disc by disc diffusion assay
Aspergillus niger = assay: Antifungal activity against Aspergillus niger at 2% by disc diffusion assay
Aspergillus flavus = assay: Antifungal activity against Aspergillus flavus at 2% by disc diffusion assay
Trichophyton rubrum = assay: Antifungal activity against Trichophyton rubrum at 50 uL/well by well diffusion assay; format: functional
In short: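 Agar discs (10 mm) carrying spores and hyphae were shaken in sterile distilled water. 1 mL of the spore suspension was plated and mixed with 15 mL molten SDA, then left to set. Compounds were at 2% in DMSO, applied per Bauer's diffusion method. The read-out was the inhibition zone (mm).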

Staphylococcus aureus = assay: Antibacterial activity against Staphylococcus aureus at 200 ug/disc by disc diffusion assay
Fusarium oxysporum = assay: Antifungal activity against Fusarium oxysporum at 2% by disc diffusion assay
Candida albicans = assay: Antifungal activity against Candida albicans at 200 ug/disc by disc diffusion assay
Escherichia coli = assay: Antibacterial activity against Escherichia coli at 50 uL/well by well diffusion assay; format: functional
In short: (§1)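 Bauer-type diffusion assay. Test compounds were at 2% in DMSO. The read-out was the diameter (mm) of the inhibition zone, with chloramphenicol as the reference agent.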

[1] = test system: Scopulariopsis brevicaulis; assay: Antifungal activity against Scopulariopsis brevicaulis at 2% by disc diffusion assay
Geotrichum candidum = assay: Antifungal activity against Geotrichum candidum at 2% by disc diffusion assay
Bacillus cereus = assay: Antibacterial activity against Bacillus cereus at 200 ug/disc by disc diffusion assay
Micrococcus luteus = assay: Antibacterial activity against Micrococcus luteus at 50 uL/well by well diffusion assay; format: functional
In short: as §1

Pseudomonas aeruginosa = assay: Antibacterial activity against Pseudomonas aeruginosa at 200 ug/disc by disc diffusion assay

Row | SMILES | diameter of the inhibition zone (DIZ) (Serratia marcescens) [mm] | diameter of the inhibition zone (DIZ) (Aspergillus niger) [mm] | diameter of the inhibition zone (DIZ) (Aspergillus flavus) [mm] | diameter of the inhibition zone (DIZ) (Trichophyton rubrum) [mm] | diameter of the inhibition zone (DIZ) (Staphylococcus aureus) [mm] | diameter of the inhibition zone (DIZ) (Fusarium oxysporum) [mm] | diameter of the inhibition zone (DIZ) (Candida albicans) [mm] | diameter of the inhibition zone (DIZ) (Escherichia coli) [mm] | diameter of the inhibition zone (DIZ) [1] [mm] | diameter of the inhibition zone (DIZ) (Geotrichum candidum) [mm] | diameter of the inhibition zone (DIZ) (Bacillus cereus) [mm] | diameter of the inhibition zone (DIZ) (Micrococcus luteus) [mm] | diameter of the inhibition zone (DIZ) (Pseudomonas aeruginosa) [mm]
1 | NC(=O)c1sc2c(c1N)c1c(c3nncn32)CCCC1 | 0 | 0 | 0 | 0 | 8 | 0 | 0 | 0 | 0 | 0 | 10 | 0 | 0
2 | CC(=O)CSc1c(C#N)c2c(c3nncn13)CCCC2 | 12 | 0 | 0 | 0 | 10 | 0 | 0 | 8 | 0 | 0 | 12 | 12 | 0
3 | CC(=O)c1sc2c(c1N)c1c(c3nncn32)CCCC1 | 0 | 0 | 0 | 0 | 0 | 0 | 0 | 0 | 0 | 0 | 0 | 0 | 0
4 | N#Cc1c2c(c3nncn3c1SCC(=O)c1ccccc1)CCCC2 | 0 | 16 | 20 | 0 | 0 | 11 | 11 | 10 | 10 | 8 | 14 | 14 | 0
5 | Nc1c(C(=O)c2ccccc2)sc2c1c1c(c3nncn32)CCCC1 | 0 | 13 | 15 | 0 | 0 | 0 | 11 | 10 | 8 | 8 | 0 | 11 | 0
6 | N#CCSc1nc(NN)c2c(c1C#N)CCCC2 | 10 | 0 | 0 | 0 | 8 | 0 | 10 | 0 | 0 | 0 | 0 | 0 | 0
7 | Cc1cc(C)n(-c2nc(SCC#N)c(C#N)c3c2CCCC3)n1 | 10 | 8 | 0 | 0 | 8 | 8 | 12 | 0 | 0 | 10 | 8 | 0 | 0
8 | CCOC(=O)CSc1nc(NN)c2c(c1C#N)CCCC2 | 0 | 0 | 0 | 0 | 8 | 0 | 0 | 0 | 0 | 0 | 8 | 0 | 0
9 | CCOC(=O)CSc1nc(-n2nc(C)cc2C)c2c(c1C#N)CCCC2 | 10 | 0 | 0 | 0 | 7 | 0 | 0 | 10 | 0 | 10 | 0 | 0 | 0
10 | N#Cc1c(SCC(N)=O)nc(NN)c2c1CCCC2 | 8 | 0 | 0 | 0 | 0 | 10 | 0 | 11 | 0 | 10 | 0 | 0 | 0
11 | Cc1cc(C)n(-c2nc(SCC(N)=O)c(C#N)c3c2CCCC3)n1 | 0 | 8 | 0 | 0 | 10 | 0 | 0 | 0 | 0 | 0 | 0 | 0 | 0
12 | CC(=O)CSc1nc(NN)c2c(c1C#N)CCCC2 | 8 | 0 | 0 | 20 | 0 | 0 | 11 | 12 | 0 | 12 | 11 | 0 | 0
13 | CC(=O)CSc1nc(-n2nc(C)cc2C)c2c(c1C#N)CCCC2 | 8 | 0 | 0 | 17 | 0 | 10 | 10 | 13 | 0 | 8 | 0 | 0 | 0
14 | O=C(N[C@H](CO)[C@H](O)c1ccc([N+](=O)[O-])cc1)C(Cl)Cl [CHLORAMPHENICOL] | 40 |  |  |  | 20 |  |  | 34 |  |  | 30 | 18 | 17
15 | Clc1ccccc1C(c1ccccc1)(c1ccccc1)n1ccnc1 [CLOTRIMAZOLE] |  | 25 | 26 | 40 |  | 25 | 27 |  | 27 | 26 |  |  | 
